This is an account of results in ChEMBL document CHEMBL1153057, “Chemical constituents of propolis from Myanmar and their preferential cytotoxicity against a human pancreatic cancer cell line” (2009).

The test system of assay [1] is PANC-1. The assay can be described thus: Cytotoxicity against human PANC1 cells in nutrient-deprived condition assessed as 100% cell death after 24 hrs by WST8 assay. In kind it is functional. Put shortly:
(§1)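 PANC-1 cells, 2 × 10⁴ per well, grown 24 h in DMEM at 37 °C under 5% CO2, PBS-washed, then switched to DMEM or nutrient-deprived medium (glucose-, amino acid- and serum-free salts, vitamins, 25 mM HEPES, pH 7.4) holding serial dilutions for 24 h. Viability by WST-8 (10% in DMEM, 3 h, A450), blank-corrected against untreated control, mean of three wells. PC100/PC50 = concentration killing 100%/50% of cells preferentially in NDM.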
(In general: Tetrazolium assays rely on reduction of a dye to a coloured formazan, in cell work by metabolically active cells.)

Assay [2] deals with PANC-1. The experiment in a line: Cytotoxicity against human PANC1 cells in nutrient-deprived condition assessed as 50% cell death after 24 hrs by WST8 assay. In kind it is functional. The procedure, abridged: as §1
Assay [3] relates to PANC-1. The assay can be described thus: Cytotoxicity against human PANC1 cells in nutrient-deprived condition assessed as complete preferential cell death at 6.25 uM within 24 hrs of starvation by WST8 assay. In kind it is functional.
In assay [4] the test system is PANC-1. The experiment in a line: Induction of apoptosis in human PANC1 cells in nutrient deprived condition assessed as morphological changes at 6.25 uM within 24 hrs of treatment using phase contrast microscopy by WST8 assay. It counts as functional, cell-based.
Assay [5] has as its system PANC-1. The experiment in a line: Cytotoxicity against human PANC1 cells in nutrient-deprived condition assessed as complete preferential cell death at 50 uM within 6 hrs of treatment by WST8 assay. In kind it is functional.

Active and inactive are the calls of the source. No cut-off for these calls is given here.

Regarding `CC(C)=CCc1cc([C@@H]2CC(=O)c3c(O)cc(O)c(CC=C(C)C)c3O2)ccc1O` [LESPEDEZAFLAVANONE B], in the assay with PANC-1 [1], the CD100 was 25 µM. Also, the PC50 with PANC-1 [2] turned out to be 19.8 µM.
Taken in the same sequence, the figures for `C[C@H](CC/C=C(\CO)C(=O)O)[C@H]1CC[C@@]2(C)[C@@H]3CC[C@@H]4[C@@]5(CCC(=O)[C@@]4(C)CO)C[C@@]35CC[C@]12C` were more than 100 µM and more than 100 µM.
With `C/C(=C/C=C/[C@@H](C)[C@H]1CC[C@@]2(C)[C@@H]3CC[C@H]4C(C)(C)C(=O)CC[C@@]45C[C@@]35CC[C@]12C)C(=O)O`, the CD100 in the assay on PANC-1 [1] came out at 6.3 µM. For the same molecule, the PC50 in the assay on PANC-1 [2] turned out to be 4.3 µM. In addition, the Activity in the assay with PANC-1 [3] and with PANC-1 [5] was 100% in each case. For the same molecule, the result in the assay on PANC-1 [4] was Active.
For the molecule `C[C@H](CC/C=C(\CO)C(=O)O)[C@H]1CC[C@@]2(C)[C@@H]3CC[C@H]4C(C)(C)C(=O)CC[C@@]45C[C@@]35CC[C@]12C`, the CD100 in the assay with PANC-1 [1] was 50 µM. The PC50 in the assay with PANC-1 [2] is 38.5 µM.
The matching figures for `C/C(=C\CC[C@@H](C)[C@H]1CC[C@@]2(C)[C@@H]3CC[C@H]4C(C)(C)[C@@H](O)CC[C@@]45C[C@@]35CC[C@]12C)C(=O)O` [MANGIFEROLIC ACID]: more than 100 µM and more than 100 µM.
Taken in the same sequence, the figures for `C/C(=C\C(O)C[C@@H](C)[C@H]1CC[C@@]2(C)[C@@H]3CC[C@H]4C(C)(C)[C@@H](O)CC[C@@]45C[C@@]35CC[C@]12C)C(=O)O` (stereo partly specified) were more than 100 µM and more than 100 µM.
Taken in the same sequence, the figures for `C[C@H](CC/C=C(\CO)C(=O)O)[C@H]1CC[C@@]2(C)[C@@H]3CC[C@H]4C(C)(C)[C@@H](O)CC[C@@]45C[C@@]35CC[C@]12C` were more than 100 µM and more than 100 µM.
For `C/C(=C\CC[C@@H](C)[C@H]1CC[C@@]2(C)[C@@H]3CC[C@@H]4[C@@]5(CCC(=O)[C@@]4(C)CO)C[C@@]35CC[C@]12C)C(=O)O`, the CD100 with PANC-1 [1] is more than 100 µM. In addition, the PC50 with PANC-1 [2] is more than 100 µM.
Regarding `C/C(=C\CC[C@@H](C)[C@H]1CC[C@@]2(C)[C@@H]3CC[C@H]4C(C)(C)[C@H](O)CC[C@@]45C[C@@]35CC[C@]12C)C(=O)O` [ISOMANGIFEROLIC ACID], the CD100 in the assay with PANC-1 [1] stood at 25 µM. Moreover, the PC50 in the assay with PANC-1 [2] turned out to be 13.7 µM.
The matching figures for `C/C(C=O)=C\CC[C@@H](C)[C@H]1CC[C@@]2(C)[C@@H]3CC[C@H]4C(C)(C)[C@@H](O)CC[C@@]45C[C@@]35CC[C@]12C`: more than 100 µM and more than 100 µM.
On to `C/C(=C\CC[C@@H](C)[C@H]1CC[C@@]2(C)[C@@H]3CC[C@H]4C(C)(C)C(=O)CC[C@@]45C[C@@]35CC[C@]12C)C(=O)O` [MANGIFERONIC ACID], for which the CD100 in the assay with PANC-1 [1] is more than 100 µM. Further, the PC50 with PANC-1 [2] is more than 100 µM.
As for `CC(=O)O[C@H]1C(=O)[C@@]2(C)[C@H]([C@H](OC(=O)c3ccccc3)[C@]3(O)C[C@H](OC(=O)[C@H](O)[C@@H](NC(=O)c4ccccc4)c4ccccc4)C(C)=C1C3(C)C)[C@]1(OC(C)=O)CO[C@@H]1C[C@@H]2O` [PACLITAXEL], the CD100 in the assay on PANC-1 [1] is more than 100 µM. Moreover, the PC50 with PANC-1 [2] is more than 100 µM.
On to `O=c1[nH]cc(F)c(=O)[nH]1` [FLUOROURACIL], for which, in the assay on PANC-1 [1], the CD100 was more than 100 µM. Also, the PC50 with PANC-1 [2] is more than 100 µM.
`CC(C)=CCc1c(O)cc(O)c2c1O[C@H](c1ccc(O)cc1)CC2=O` [SOPHORAFLAVANONE B]: the CD100 with PANC-1 [1] came out at 50 µM. Further, the PC50 in the assay with PANC-1 [2] turned out to be 39.4 µM.
Taken in the same sequence, the figures for `C[C@H](CC/C=C(\CO)C(=O)O)[C@H]1CC[C@@]2(C)[C@@H]3CC[C@H]4C(C)(C)[C@H](O)CC[C@@]45C[C@@]35CC[C@]12C` were 25 µM and 15.5 µM.
The matching figures for `C/C(=C\C(O)C[C@@H](C)[C@H]1CC[C@@]2(C)[C@@H]3CC[C@H]4C(C)(C)C(=O)CC[C@@]45C[C@@]35CC[C@]12C)C(=O)O` (stereo partly specified): 50 µM and 28 µM.
The matching figures for `COc1cc(C[C@H]2C(=O)OC[C@@H]2Cc2ccc(OC)c(OC)c2)ccc1O` [ARCTIGENIN]: 1 µM and 0.4 µM.
As for `COc1ccc([C@@H]2CC(=O)c3c(O)cc(O)c(CC=C(C)C)c3O2)cc1CC=C(C)C`, the CD100 in the assay with PANC-1 [1] came out at 12.5 µM. Moreover, the PC50 in the assay with PANC-1 [2] is 7.9 µM.
Taken in the same sequence, the figures for `C/C(=C\CC(O)[C@@H](C)[C@H]1CC[C@@]2(C)[C@@H]3CC[C@H]4C(C)(C)[C@H](O)CC[C@@]45C[C@@]35CC[C@]12C)C(=O)O` (stereo partly specified) were 25 µM and 13.4 µM.
